Measured values gathered from unrelated publications.
Protocols differ between the studies behind these lines.
Target: cAMP-dependent protein kinase catalytic subunit PRKX (PRKX, Homo sapiens, UniProt P51817)
Residues used in one study (P51817 1-358): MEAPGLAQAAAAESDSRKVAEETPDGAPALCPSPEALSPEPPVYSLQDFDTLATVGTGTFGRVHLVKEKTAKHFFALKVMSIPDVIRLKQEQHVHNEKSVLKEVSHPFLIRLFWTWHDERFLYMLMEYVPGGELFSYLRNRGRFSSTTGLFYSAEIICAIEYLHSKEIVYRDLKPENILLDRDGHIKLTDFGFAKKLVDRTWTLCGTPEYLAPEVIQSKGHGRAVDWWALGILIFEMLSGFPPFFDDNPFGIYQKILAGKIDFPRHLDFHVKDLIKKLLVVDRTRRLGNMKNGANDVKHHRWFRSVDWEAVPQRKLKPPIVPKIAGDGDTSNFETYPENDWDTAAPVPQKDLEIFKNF

| SMILES | read-out | action | method | tested at | endpoint | value |
| --- | --- | --- | --- | --- | --- | --- |
| Cn1cnc(Br)c1C1=CN(c2ncnc3[nH]cnc23)CCS1 | enzyme activity | inhibitor | radiometric | 50 nM | inhibition | 17.6% |
| CCCOc1ccc(OC)c(F)c1C(=O)c1ccc(C(=O)N[C@@H]2CNC[C@H]2NC(=O)c2ccc3[nH]ncc3c2)cc1 | enzyme activity | inhibitor |  | 0.5 µM | remaining activity | 5% |
| O=C1NC(c2ccccn2)Sc2ccccc21 (centres unmarked) | cell-free assay |  | competition with immobilised ligand | 1 µM | remaining binding | 100% |
| COc1cc2ncnc(Nc3ccc(Oc4ccccc4)c(C)c3C)c2cc1OC | enzyme activity | inhibitor |  | 1 µM | inhibition | -12% |
| CC(C)(C)c1nc2c(s1)c1nc(N)ncc1c1ccc(NS(=O)(=O)c3c(F)cccc3F)c(F)c12 | enzyme activity | inhibitor | radiometric | 1 µM | remaining activity | 82% |
| CCN(CC)c1ccc(C2=NNC(=O)CC2C)cc1[N+](=O)[O-] (centres unmarked) | enzyme activity | inhibitor |  | 10 µM | remaining activity | 91% |
| C[C@H](c1cccc(C#N)c1)n1cc(Cl)cc(C(N)=O)c1=N | cell-free assay |  | competition with immobilised ligand | 1 µM | remaining binding | 100% |
| O=C(Nc1cnn(-c2csc(C(=O)NC3COC3)c2)c1)Nc1c(F)cccc1Cl | enzyme activity | inhibitor |  | 5 µM | remaining activity | 91.5% |
| Cc1ccc(NC(=O)c2ccc(C)c(C(F)(F)F)c2)cc1C#Cc1nn(C2CCC(O)CC2)c2ncnc(N)c12 (centres unmarked) | cell-free assay |  |  | 10 µM | remaining signal | 105% |
| Cc1cc(NC(=O)c2cccc(S(F)(F)(F)(F)F)c2)cc(-n2ccn3nc(-c4cccnc4)cc23)c1 | cell-free assay |  | competition with immobilised ligand | 1 µM | remaining binding | 100% |
| Cc1cc(NC(=O)c2cccc3cc(-c4cccc5[nH]nc(N)c45)ccc23)ccc1F | enzyme activity | inhibitor |  | 0.1 µM | activity vs control | 101% |
| NS(=O)(=O)c1cc(NC(=O)C2(c3ccccc3Cl)CC2)ccc1Oc1cccc(Cl)c1 | cell-free assay |  | competition with immobilised ligand | 1 µM | remaining binding | 77% |
| CC/C(=N\NC(=O)C(C)Nc1ccccc1)c1ccc(O)c(C)c1O (centres unmarked) | enzyme activity | inhibitor |  | 0.1 µM | inhibition | 45.2% |
| Cc1ccc(C(=O)NCc2ccsc2)cc1C#Cc1cn(C(C)C)c2ncnc(N)c12 | enzyme activity | inhibitor |  | 1 µM | activity vs control | 110% |
| CCN(CC)CCNC(=O)c1c(C)[nH]c(/C=C2\C(=O)Nc3ccc(F)cc32)c1C | enzyme activity | inhibitor |  | 10 µM | inhibition | 15% |
| O=c1cc(-c2cccc3c2Sc2ccccc2S3)oc(N2CCOCC2)c1 | enzyme activity | inhibitor |  | 0.5 µM | remaining activity | 113% |
| Cc1ccc(Nc2nccc(N(C)c3ccc4c(C)n(C)nc4c3)n2)cc1S(N)(=O)=O | enzyme activity | inhibitor |  | 10 µM | inhibition | 88% |
| Cc1ccc(NC(=O)c2ccc(CN3CCN(C)CC3)cc2)cc1Nc1nc(-c2cccnc2)cs1 | cell-free assay |  |  | 0.5 µM | remaining signal | 99.5% |
| C[C@@]1(Cc2ccc(C#N)cc2)C(=O)N(c2cc(Cl)cc(Cl)c2)c2ncc(C(=O)NC3(c4nc(C5CCC5)no4)CC3)n21 | cell-free assay |  | competition with immobilised ligand | 1 µM | remaining binding | 100% |
| CNC(=O)c1cc(Oc2ccc(NC(=O)Nc3ccc(Cl)c(C(F)(F)F)c3)cc2)ccn1 | enzyme activity | inhibitor |  | 0.3 µM | inhibition | 8% |
| CNC(=O)c1ccc(Nc2ncc(C(F)(F)F)c(NCc3nccnc3N(C)S(C)(=O)=O)n2)cc1 | cell-free assay |  | competition with immobilised ligand | 0.1 µM | remaining binding | 95% |
| COc1cc(Cl)c(C(=O)N[C@@H](CN[C@H]2CC[C@@H](N)CC2)Cc2ccc(C#N)cc2)cc1-c1ccc(CN[C@H](C)c2ccc(C)cc2)o1 | enzyme activity | inhibitor |  | 1 µM | remaining activity | 97% |
| O=C(Nc1cccnn1)N1CCC(=Cc2cccc(Oc3ccc(C(F)(F)F)cn3)c2)CC1 | cell-free assay |  | competition with immobilised ligand | 1 µM | remaining binding | 87% |
| CCOc1cc(-c2nncn2C)ccc1Nc1ncc2cc(C)nc(NCC(C)(C)C)c2n1 | enzyme activity | inhibitor | FRET | 1 µM | inhibition | < 15% |
| CO[C@@H](C)c1c(Nc2ccc([C@@H](N(C)C(=O)C3CCS(=O)(=O)CC3)C(F)(F)F)cc2)cnc2cc(Cl)nn12 | cell-free assay |  | competition with immobilised ligand | 1 µM | remaining binding | 84% |
| O=C1Nc2ccc(Cl)cc2C1=Cc1cc(Cl)c(O)c(Cl)c1 | cell-free assay |  |  | 0.5 µM | remaining signal | 92.1% |
